pIC50: −log10 of the molar value. Values joined by “and” are separate entries in the source; they are usually repeats but may differ in a detail not shown here. Equal values may be shown once.
Key:
Rattus norvegicus [1] = assay: Antithrombotic activity in Wistar rat assessed as thrombus weight at 10 nmol/kg, iv (reference value: 24.09 +/- 2.33 mg); assay type: functional
Rattus norvegicus [2] = assay: Antithrombotic activity in Wistar rat assessed as thrombus weight at 100 nmol/kg, iv (reference value: 22.09 +/- 3.33 mg); assay type: functional
Aorta = assay: Inhibition of noradrenaline-induced contraction in Wistar rat thoracic aortic ring assessed as vasorelaxant activity at 300 uM treated after noradrenaline challenge; assay type: functional; set-up: scale not given: the % may be the effect or the level left
How it was run: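 Male Wistar rats, 250–300 g, were decapitated and aortic strips were mounted in 37 °C Krebs solution (pH 7.4) gassed with 95% O2/5% CO2, connected to a tension transducer. Strips were contracted with 59 µM noradrenaline, washed, stabilised 30 min, then re-contracted with 59 µM noradrenaline. At peak contraction, compound in ethanol or ethanol alone was added and relaxation was recorded.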

[3] = Antiplatelet activity against pig platelet assessed as inhibition of thrombin-induced platelet aggregation by spectrophotometry; assay type: functional, cell-based; details: Sus scrofa
How it was run: (§1)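 Pig blood (six pigs) spun 1000 rpm 10 min for PRP, then 1500 rpm 10 min for PPP; PRP adjusted to 2×10^8 platelets/mL with autologous PPP. Compound (final 100 µM to 1 nM, diluted in NS from DMSO/NS stock) or NS added, then inducer at final PAF 0.1 µM, ADP 10 µM, AA 350 µM or thrombin 0.1 U/mL.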

Rattus norvegicus [4] = assay: Antithrombotic activity in iv dosed Wistar rat assessed as decrease in thrombus weight; assay type: functional, organism-based
[5] = Antiplatelet activity against pig platelet assessed as inhibition of PAF-induced platelet aggregation by spectrophotometry; assay type: functional, cell-based; details: Sus scrofa; how it was run: as §1
[6] = Antiplatelet activity against pig platelet assessed as inhibition of ADP-induced platelet aggregation by spectrophotometry; assay type: functional, cell-based; details: Sus scrofa; how it was run: as §1
[7] = Antiplatelet activity against pig platelet assessed as inhibition of arachidonic acid-induced platelet aggregation by spectrophotometry; assay type: functional, cell-based; details: Sus scrofa; how it was run: as §1
Rattus norvegicus [8] = assay: Antithrombotic activity in Wistar rat assessed as thrombus weight at 1 nmol/kg, iv (reference value: 22.09 +/- 3.33 mg); assay type: functional
Rattus norvegicus [9] = assay: Antithrombotic activity in Wistar rat assessed as thrombus weight at 167 umol/kg, iv (reference value: 25.99 +/- 2.41 mg); assay type: functional
Rattus norvegicus [10] = assay: Antithrombotic activity in Wistar rat assessed as thrombus weight at 15 umol/kg, iv (reference value: 28.54 +/- 2.62 mg); assay type: functional
Rattus norvegicus [11] = assay: Antithrombotic activity in Wistar rat assessed as thrombus weight at 167 umol/kg, iv (reference value: 28.54 +/- 2.62 mg); assay type: functional
Rattus norvegicus [12] = assay: Antithrombotic activity in Wistar rat assessed as thrombus weight at 167 umol/kg, iv (reference value: 24.09 +/- 2.33 mg); assay type: functional
[13] = Antiplatelet activity against pig platelet assessed as inhibition of arachidonic acid-induced platelet aggregation at 10 uM by spectrophotometry; assay type: functional; details: Sus scrofa; how it was run: as §1
[14] = Antiplatelet activity against pig platelet assessed as inhibition of PAF-induced platelet aggregation at 10 uM by spectrophotometry; assay type: functional; details: Sus scrofa; how it was run: as §1
[15] = Antiplatelet activity against pig platelet assessed as inhibition of ADP-induced platelet aggregation at 10 uM by spectrophotometry; assay type: functional; details: Sus scrofa; how it was run: as §1
Rattus norvegicus [16] = assay: Antithrombotic activity in Wistar rat assessed as thrombus weight at 15 umol/kg, iv (reference value: 24.09 +/- 2.33 mg); assay type: functional
[17] = Antiplatelet activity against pig platelet assessed as inhibition of thrombin-induced platelet aggregation at 10 uM by spectrophotometry; assay type: functional; details: Sus scrofa; how it was run: as §1
Rattus norvegicus [18] = assay: Antithrombotic activity in Wistar rat assessed as thrombus weight at 15 umol/kg, iv (reference value: 25.99 +/- 2.41 mg); assay type: functional

SMILES | pIC50 [3] | pIC50 [5] | pIC50 [6] | pIC50 [7] | Activity (Rattus norvegicus [1]) | Activity (Aorta) | also measured
CC(=O)Oc1ccccc1C(=O)O [ASPIRIN] |  |  |  |  |  |  | Activity (Rattus norvegicus [9]): 15.01 mg; Activity (Rattus norvegicus [10]): 27.6 mg; Activity (Rattus norvegicus [11]): 13.22 mg; Activity (Rattus norvegicus [12]): 13.22 mg
O=C(O)[C@@H]1Cc2ccccc2CN1 | 6.01 | 6.03 | 6.27 | 6.32 |  |  | inhibition at 10 µM [13]: 10.4%; inhibition at 10 µM [14]: 13.5%; inhibition at 10 µM [15]: 10.7%; Activity (Rattus norvegicus [16]): 22.01 mg; inhibition at 10 µM [17]: 14.5%; Activity (Rattus norvegicus [18]): 22.22 mg
CC1(C)N(CC(=O)O)C(=O)[C@@H]2Cc3ccccc3CN21 | 6.22 | 6.28 | 6.76 | 6.54 | 14.39 mg and 13.89 mg | 21.11% | 
CC1(C)N2Cc3ccccc3C[C@H]2C(=O)N1[C@@H](Cc1ccc(O)cc1)C(=O)O | 6.06 | 6.12 | 6.56 | 6.38 | 20.1 mg | 1.59% | 
CC1(C)N2Cc3ccccc3C[C@H]2C(=O)N1[C@@H](Cc1ccccc1)C(=O)O | 6.24 | 6.30 | 6.79 | 6.56 | 13.27 mg | 26.61% | 

The next lines start with results.

pIC50 [3] | pIC50 [5] | pIC50 [6] | pIC50 [7] | SMILES | Activity (Rattus norvegicus [1]) | Activity (Aorta) | also measured
6.22 | 6.29 | 6.77 | 6.54 | CC(C)C[C@@H](C(=O)O)N1C(=O)[C@@H]2Cc3ccccc3CN2C1(C)C | 12.99 mg and 13.79 mg | 30.14% | Activity (Rattus norvegicus [2]): 10.02 mg; inhibition (Rattus norvegicus [4]): Dose-dependent effect; Activity (Rattus norvegicus [8]): 20.67 mg
6.25 | 6.31 | 6.80 | 6.57 | CCC(C)[C@@H](C(=O)O)N1C(=O)[C@@H]2Cc3ccccc3CN2C1(C)C (stereo partly specified) | 12.99 mg | 34.29% | 
6.03 | 6.10 | 6.53 | 6.35 | CC1(C)N2Cc3ccccc3C[C@H]2C(=O)N1[C@@H](CC(=O)O)C(=O)O | 21.41 mg | 2.89% | 
6.16 | 6.22 | 6.68 | 6.48 | CC(O)[C@@H](C(=O)O)N1C(=O)[C@@H]2Cc3ccccc3CN2C1(C)C (stereo partly specified) | 16.04 mg | 9.98% | 
6.21 | 6.27 | 6.75 | 6.52 | CC1(C)N2Cc3ccccc3C[C@H]2C(=O)N1[C@@H](CS)C(=O)O | 14.36 mg | 16.57% | 
6.20 | 6.27 | 6.74 | 6.52 | CC1(C)N2Cc3ccccc3C[C@H]2C(=O)N1[C@@H](CCC(N)=O)C(=O)O | 14.39 mg | 12.24% | 
